Screens as filed in PubChem BioAssay.
Only some compounds are listed: those with a hit (about 2.3% of all), similar ones and a draw of the others.
EBNA-1 inh = blocks EBNA-1 binding to DNA. EBNA-1 DNA binding, fluorescence polarization. inhibition, % at 14.8 µM. 0.34% of 300,000 active; in the data active means inhibition above about 28%
ZTA counter = blocks Epstein-Barr virus ZTA, an EBNA-1 counter-screen. P03206. ZTA-DNA binding, fluorescence polarization. inhibition, % at 11 µM. 0.15% of 320,000 active. AID 2234; in the data active means inhibition above about 33%
Target sequence (P03206 whole entry, looked up): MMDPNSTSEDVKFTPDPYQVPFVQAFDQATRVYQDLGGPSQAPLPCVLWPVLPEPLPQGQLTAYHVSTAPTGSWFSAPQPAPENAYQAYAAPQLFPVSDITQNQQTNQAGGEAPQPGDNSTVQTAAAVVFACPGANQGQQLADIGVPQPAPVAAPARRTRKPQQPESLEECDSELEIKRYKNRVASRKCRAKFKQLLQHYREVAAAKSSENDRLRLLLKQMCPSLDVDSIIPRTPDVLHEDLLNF
GPR7 antag = antagonists of human GPR7 (neuropeptides B/W receptor 1) | inhibition, % at 4.4 µM | 1.1% of 290,000 active | P48145 | GPR7-expressing cells, fluorescence antagonist assay; in the data active means inhibition above about 16%, passing the limit was not always enough;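 further: cells stimulated with the agonist NPW; 0% = agonist with vehicle and 100% = vehicle without agonist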
HCV NS3 hel inh = HCV NS3 helicase inhibition. NS3 helicase DNA unwinding, Cy5 molecular beacon fluorescence. inhibition, % at 10.9 µM. 0.56% of 290,000 active. AID 1800;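 active means inhibition above the mean of all tested compounds plus 3 SD, set per campaign, cut at about 35% in these data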;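 further: 0% = DMSO wells and 100% = thioflavine S control wells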
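System: HCV NS3 helicase fragment; control set: DMSO and thioflavine S; technique: Cy5 fluorescence at 0 and 60 min, beacon hairpin quenching; reagent: beacon DNA duplex substrate plus ATP; replicates: singlicate; schedule: 1 h reaction at 25 °C, ATP-initiated; medium: MOPS buffer pH 6.5 with MgCl2, DTT, Tween20, BSA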
EBV gp42 inh = blocks Epstein-Barr virus glycoprotein 42 binding | Q1HVG2 | Fluorescence polarization binding assay, mP read-out | inhibition, % (tested at 21.74 µM) | 0.42% of 220,000 active | AID 1085; in the data active means inhibition above about 50%
Target sequence (Q1HVG2 whole entry, looked up): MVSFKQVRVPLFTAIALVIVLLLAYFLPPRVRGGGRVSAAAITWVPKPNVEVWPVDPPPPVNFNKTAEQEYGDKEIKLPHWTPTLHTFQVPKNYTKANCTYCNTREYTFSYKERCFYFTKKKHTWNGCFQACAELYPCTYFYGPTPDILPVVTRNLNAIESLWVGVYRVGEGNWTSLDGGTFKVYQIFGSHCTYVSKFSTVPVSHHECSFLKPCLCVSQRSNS
HCV core dimer = HCV core protein dimerization inhibition. 0.33% of 300,000 active. inhibition, % at 5 µM. TR-FRET GST/Flag-core106 dimerization, 1536-well;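 active means inhibition above the mean of all tested compounds plus 3 SD, set per screening campaign, cut at about 45% in these data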
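Test system: GST/Flag-tagged HCV core106 proteins; Medium: KF-containing HEPES buffer, pH 7.45, DTT, CHAPS, BSA; Times: compound-protein-antibody incubation 4 h at 22.5 °C; Detection: TR-FRET 671 and 617 nm emission; Benchmarks: wells lacking GST-core106 and wells with excess unlabelled core106.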
EBNA-1 inh conf = EBNA-1 (EBV) inhibition, confirmation; shares compounds with EBNA-1 inh; Recombinant EBNA-1 DBD, Cy5-DNA fluorescence polarization; inhibition, % at 14.8 µM; 35% of 830 active;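 active means mean inhibition across replicates above a set limit taken from the earlier primary screen, cut at about 28% in these data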;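 further: plate controls were EBNA-1 protein with DMSO for no effect and wells lacking EBNA-1 for full effect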
ZTA counter trip = blocks Epstein-Barr virus ZTA in triplicate, EBNA-1 counter-screen; shares compounds with EBNA-1 inh; Zta-ZRE DNA binding, Cy5 fluorescence polarization; inhibition, % at 11.1 µM; 830 tested, under 10 active;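 active means mean inhibition over triplicates above a set limit taken from the primary EBNA-1 screen, cut at about 37% in these data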;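 further: purified full length Zta protein with Cy5 labeled ZRE DNA probe; 0% = Zta with DMSO and 100% = wells lacking Zta protein; inhibitors lower polarization by freeing the labeled DNA probe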
* = called active by the depositor; / = no result given.

SMILES	EBNA-1 inh	ZTA counter	GPR7 antag	HCV NS3 hel inh	EBV gp42 inh	HCV core dimer	EBNA-1 inh conf	ZTA counter trip
c1ccc(-c2csc(-c3ccc(-c4csnn4)cc3)n2)cc1	57*	20	4	9	-10	2	46*	11
Cc1ccc(S(=O)(=O)N2CCN(C(=S)NCCc3ccccc3)CC2)cc1	65*	-3	-5	-4	0	2	11	-2
COc1ccc(C([O-])=Nc2ccc[n+](-c3nc4ccccc4nc3NS(=O)(=O)c3ccccc3)c2)cc1	29*	1	-7	-21	7	19	0	-6
C#CCn1c(=NC(=O)c2ccc(S(=O)(=O)N3CCc4ccccc4C3)cc2)sc2cc(S(N)(=O)=O)ccc21	15	22	-4	3	-28	46	/	/
Cc1cccc(NS(=O)(=O)c2cc([N+](=O)[O-])ccc2C)n1	13	-3	-7	-7	-4	-4	/	/
COc1ccccc1N1C(=O)c2cccc3c(N(C)CCO)ccc(c23)C1=O	0	1	-11	5	/	2	/	/
CCCNC(=O)c1ccc(N2CCC3(CC2)CC(c2ccccc2)=NO3)c(N)c1	51*	-3	12	20	/	5	-5	-7
COc1ccnc(Oc2ccc(F)cc2)c1C(=O)N/C=N/OCc1ccccc1	-2	-1	9	0	-10	2	/	/
O=C(COC(=O)/C=C/c1ccccc1)Nc1cc(C(F)(F)F)ccc1N1CCOCC1	55*	-11	1	6	5	9	75*	-8
CC(=O)N1c2ccc(S(=O)(=O)NCC3CCC(C(=O)N4CCCC(C)C4)CC3)cc2CC1C (centres undefined)	5	-3	-14	-4	/	8	/	/
O=C(Cn1nc(-c2ccc3c(c2)OCCO3)ccc1=O)Nc1cccc(NC(=O)c2ccccn2)c1	41*	1	-5	0	-14	11	43*	12
O=C(CNC(=O)c1ccc(N2C(=O)c3ccccc3C2=O)cc1)OCC(=O)c1ccc(Cl)cc1	36*	6	-1	-4	-14	14	15	9
COc1ccc(CC(=O)NCc2nnc(SCC(=O)Nc3cccc(F)c3)n2C)cc1	12	8	3	-1	-5	3	/	/
CCC(=O)c1ccc(N2CCN(C(=O)COc3ccc(F)cc3)CC2)c(F)c1	28*	12	10	4	-4	2	5	9
Cc1ccccc1NC(=O)Cn1c(=O)n(Cc2ccccc2)c(=O)c2c(C)c(C)sc21	37*	2	-9	-7	-2	12	26	-4
CCOC(=O)CC(=O)CSc1nccc(-c2cccnc2)n1	-3	-7	-11	18	-19	4	/	/
Cc1ccc(-c2nc3ccccc3s2)cc1S(=O)(=O)N1CCOCC1	10	-14	-4	6	-18	4	/	/
Cc1ccc(CNC(=O)c2ccc3c(c2)NC(=O)CS3)cc1	-4	-11	15	-7	/	-1	/	/
N=C1/C(=C/c2ccc(OCc3ccccc3)cc2)C(=O)N=C2SC(CC(=O)N3CCOCC3)=NN12	6	-5	27	25	/	7	/	/
Cc1ccc(NC(=S)N/N=C/c2c(C)nn(-c3ccccc3)c2N2CCCC2)cc1	39*	0	8	-1	-31	21	-3	-7
CN(C(=O)COC(=O)c1cc2c(s1)CCCCC2)c1ccccc1	82*	-10	/	/	/	8	0	9
COc1ccc(S(=O)(=O)N2CCCCC2)cc1NC(=O)CCOc1cc(C)ccc1C	/	9	/	/	/	/	/	/
c1ccc(CN(Cc2ccccc2)c2nn[nH]n2)cc1	-8	-17	0	2	-4	0	/	/
CNC(=S)N1CCN(c2ccc([N+](=O)[O-])cc2)CC1	-1	-9	3	-1	-6	3	/	/
COc1ccc(S(=O)(=O)N2CCOCC2)cc1NC(=O)c1ccc(Cl)cc1	44*	-9	/	/	/	-2	32*	-7
SMILES	EBNA-1 inh	ZTA counter	GPR7 antag	HCV NS3 hel inh	EBV gp42 inh	HCV core dimer	EBNA-1 inh conf	ZTA counter trip
CCOc1cc(NS(=O)(=O)c2ccc(NC(C)=O)cc2)c(OCC)cc1NC(=O)c1cccs1	41*	-4	-6	-13	-3	-10	28*	-12
CCOC(=O)c1c(C)[nH]c(C(=O)COC(=O)CNC(=O)c2ccc(Cl)cc2Cl)c1C	96*	12	-4	-1	-29	3	26	4
COc1ccc(/C=C2/NC(=O)N(CC(=O)Nc3cccc(C)c3)C2=O)cc1O	56*	0	-15	-3	0	-13	76*	-1
CCOC(=O)CSc1nc2ccccc2c(=O)n1-c1ccc(C)cn1	16	5	-5	-5	/	4	/	/
CCOc1ccc(NC(=O)c2ccc3c(c2)OCCO3)cc1S(=O)(=O)N(CC)CC	/	14	/	/	/	/	/	/
CCc1ccccc1N(C)S(=O)(=O)c1ccc2[nH]cc(C(=O)N3CCc4ccccc43)c(=O)c2c1	28*	4	-6	-39	-33	19	3	-1
O=C(Nc1nc(-c2ccccc2)cs1)c1ccc(Br)o1	-11	-2	-1	2	-4	4	/	/
COc1cc(NC(=O)c2ccc(Br)cc2)c(OC)cc1NC(=O)c1ccccc1	57*	-18	-22	1	/	14	64*	5
N#C/C(=C\c1ccco1)c1nc2ccccc2s1	2	3	6	7	1	-8	/	/
COc1ccc(Cc2nnc(NC(=O)Nc3ccccc3)s2)cc1OC	60*	-3	12	5	/	12	26	3
COc1ccc(C(=O)NC2CCCc3c2cnn3-c2cc(F)cc(F)c2)c(OC)c1OC (centres undefined)	4	19	-16	-7	/	11	/	/
Cc1cc(CSc2ccccc2)ccc1NC(=O)c1cccc([N+](=O)[O-])c1	28*	5	-10	-4	-12	6	13	15
Cc1cc(C)c2c(n1)sc1c(O)cc(=O)[nH]c12	-6	1	-7	11	-6	5	/	/
O=C(Cn1cc(C(F)(F)F)ccc1=O)NCCc1ccc(Cl)cc1Cl	-7	12	-5	9	-17	7	/	/
CCN(CC)S(=O)(=O)c1cc(NC(=O)CSc2nc3c(cc2C#N)C(=O)CC(C)(C)C3)ccc1C	32*	10	-8	-1	-9	5	-8	-12
CNS(=O)(=O)c1cccc(C(=O)OCC(=O)Nc2ccc(-c3nc4ccc(C)cc4s3)cc2)c1	103*	23	7	10	-30	-67	81*	26
CCN(CC(=O)Nc1ccccc1OC)C(=O)c1cc(-c2ccccc2)nn1-c1ccccc1	45*	2	/	/	/	9	-6	-11
